Experimental data: ChEMBL document CHEMBL4190252, “Synthesis, antitumor activity and CDK1 inhibiton of new thiazole nortopsentin analogues” (Eur J Med Chem, 2017)
pIC50: −log10 of the molar value. Activity calls are given as the source filed them. The rule behind the calls is not given here.

Legend:
MCF7 [1] = test: Induction of apoptosis in human MCF7 cells assessed as necrotic cells at 5 x 10^-8 M after 72 hrs by Annexin V/propidium iodide double staining-based flow cytometry (reference value: 0.1%); type: functional
Summary of the method: (§1)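 MCF-7 cells were grown in RPMI with 10% FBS, 2 mM L-glutamine and antibiotics at 37 °C in 5% CO2. They were seeded at 2.0 x 10^5 cells/cm2 in triplicate, left to adhere overnight, then treated for 72 h; DMSO 0.1% served as vehicle. Trypsinised cells at 2.0 x 10^5/mL were stained with annexin V-FITC and PI for 15 min at room temperature in the dark. At least 1.0 x 10^4 cells were gated into viable, early apoptotic, late apoptotic and necrotic quadrants.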

MCF7 [2] = test: Induction of apoptosis in human MCF7 cells assessed as early apoptotic cells at 5 x 10^-8 M after 72 hrs by Annexin V/propidium iodide double staining-based flow cytometry (reference value: 1%); type: functional; summary of the method: as §1
MCF7 [3] = test: Induction of apoptosis in human MCF7 cells assessed as late apoptotic cells at 5 x 10^-8 M after 72 hrs by Annexin V/propidium iodide double staining-based flow cytometry (reference value: 0%); type: functional; summary of the method: as §1
MCF7 [4] = test: Cell cycle arrest in human MCF7 cells assessed as accumulation at G2/M phase at GI50 concentration after 48 hrs by propidium iodide-staining based flow cytometry; type: functional
Summary of the method: (§2)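 Cells were trypsinized, washed in cold PBS, and 1 x 10^6 cells stained with 20 µg/ml PI plus 200 µg/ml RNase for 30 min at room temperature in the dark. At least 1x 10^4 cells were analysed by flow cytometry. Mean±SD of three experiments in triplicate.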

[5] = biological target: Cyclin-dependent kinase 1/cyclin B1 (Homo sapiens, UniProt P06493); test: Inhibition of recombinant human full length His-tagged CDK1/cyclin B expressed in baculovirus expression system after 60 mins in presence of omnia peptide substrate by fluorescence based assay
Cyclin-dependent kinase 1/cyclin B1, sequence (P06493 whole entry): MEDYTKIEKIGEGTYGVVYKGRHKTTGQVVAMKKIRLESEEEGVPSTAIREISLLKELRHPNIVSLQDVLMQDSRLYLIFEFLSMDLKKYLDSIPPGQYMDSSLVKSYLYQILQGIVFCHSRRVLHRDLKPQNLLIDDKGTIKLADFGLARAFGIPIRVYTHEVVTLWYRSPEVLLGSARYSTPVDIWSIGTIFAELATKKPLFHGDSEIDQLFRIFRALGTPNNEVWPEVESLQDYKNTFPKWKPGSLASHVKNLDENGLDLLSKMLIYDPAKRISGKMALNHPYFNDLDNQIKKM
Cyclin-dependent kinase 1/cyclin B1, sequence (P14635 whole entry, further chain): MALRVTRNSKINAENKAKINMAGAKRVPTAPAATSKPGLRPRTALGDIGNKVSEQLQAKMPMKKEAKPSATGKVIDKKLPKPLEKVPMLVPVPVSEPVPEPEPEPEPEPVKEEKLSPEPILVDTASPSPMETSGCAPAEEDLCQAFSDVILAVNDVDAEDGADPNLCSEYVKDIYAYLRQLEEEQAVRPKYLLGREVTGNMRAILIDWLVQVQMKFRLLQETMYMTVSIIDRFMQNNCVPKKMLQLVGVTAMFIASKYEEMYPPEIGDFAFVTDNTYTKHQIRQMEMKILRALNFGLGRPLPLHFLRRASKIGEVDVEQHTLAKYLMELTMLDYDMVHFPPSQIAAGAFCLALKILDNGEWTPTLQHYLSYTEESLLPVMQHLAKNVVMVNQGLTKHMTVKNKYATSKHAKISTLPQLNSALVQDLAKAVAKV
Summary of the method: (§3)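 Recombinant human CDK1/cyclin B in kinase buffer with Omnia peptide substrate, ATP and DTT, with inhibitor at 0.1–10 µM. Reactions ran for 60 min at 30 °C, with fluorescence read at ex 360/em 485 nm. Initial velocity came from the RFU-versus-time slope and was plotted against concentration for a dose-response IC50 fit. Values are mean±SD of two determinations.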

[6] = biological target: Cyclin-dependent kinase 1/cyclin B1 (Homo sapiens) (UniProt P06493+P14635); test: Inhibition of recombinant human full length His-tagged CDK1/cyclin B expressed in baculovirus expression system at 0.1 to 10 uM after 60 mins in presence of omnia peptide substrate by fluorescence based assay; summary of the method: as §3
Cyclin-dependent kinase 1/cyclin B1 (Homo sapiens), sequence (P06493 whole entry, looked up): as the sequence (P06493 whole entry) above
Cyclin-dependent kinase 1/cyclin B1 (Homo sapiens), sequence (P14635 whole entry, looked up): as the sequence (P14635 whole entry, further chain) above

MCF7 [7] = test: Cell cycle arrest in human MCF7 cells assessed as accumulation at G0/G1 phase at GI50 concentration after 48 hrs by propidium iodide-staining based flow cytometry (reference value: 63.5%); type: functional; summary of the method: as §2

For `COCCn1cc(-c2nc(-c3c[nH]c4ncccc34)cs2)c2cc(OC)ccc21`, the Activity (MCF7 [1]) was 0%, the Activity (MCF7 [2]) was 54.2% and the Activity (MCF7 [3]) was 0.1%. For the same molecule, the Activity (MCF7 [4]) was >50% and the pIC50 [5] was 5.94.

With `COCCn1cc(-c2csc(-c3c[nH]c4ccc(Br)cc34)n2)c2cccnc21` the inhibition [6] was “inactive” and the Activity (MCF7 [7]) was 9%.
